The target of one experiment is T1, Cholecystokinin receptor (Rattus norvegicus, UniProt P30551+P30553).
T1 sequence (P30551 whole entry): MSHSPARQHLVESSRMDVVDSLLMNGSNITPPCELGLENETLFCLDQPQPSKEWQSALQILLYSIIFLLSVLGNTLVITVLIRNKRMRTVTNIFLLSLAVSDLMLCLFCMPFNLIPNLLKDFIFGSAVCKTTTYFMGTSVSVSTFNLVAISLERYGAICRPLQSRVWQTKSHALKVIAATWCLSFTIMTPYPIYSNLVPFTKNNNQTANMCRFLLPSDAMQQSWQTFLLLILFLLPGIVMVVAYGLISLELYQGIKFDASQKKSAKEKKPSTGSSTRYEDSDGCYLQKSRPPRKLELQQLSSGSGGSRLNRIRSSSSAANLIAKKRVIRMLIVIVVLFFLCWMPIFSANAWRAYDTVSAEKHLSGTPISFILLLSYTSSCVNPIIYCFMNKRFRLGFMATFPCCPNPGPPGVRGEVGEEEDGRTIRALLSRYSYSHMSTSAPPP
T1 sequence (P30553 whole entry): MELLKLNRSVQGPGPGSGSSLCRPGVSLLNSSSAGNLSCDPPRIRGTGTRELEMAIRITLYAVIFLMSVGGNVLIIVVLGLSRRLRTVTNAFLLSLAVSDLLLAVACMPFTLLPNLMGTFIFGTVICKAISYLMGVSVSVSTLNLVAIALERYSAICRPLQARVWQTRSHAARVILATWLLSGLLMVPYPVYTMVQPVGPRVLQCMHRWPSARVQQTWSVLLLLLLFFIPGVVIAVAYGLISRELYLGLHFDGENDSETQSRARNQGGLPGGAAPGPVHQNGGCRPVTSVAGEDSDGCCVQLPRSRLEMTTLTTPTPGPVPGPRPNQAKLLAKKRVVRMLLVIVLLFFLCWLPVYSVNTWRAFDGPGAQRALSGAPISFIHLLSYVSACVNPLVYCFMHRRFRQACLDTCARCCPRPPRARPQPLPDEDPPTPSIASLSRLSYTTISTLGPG
It counts as protein assay.

Experiment [1] deals with Mus musculus. Description: In vivo activity on the basis of the ability to antagonize CCK-8 inhibition of charcoal meal gastric emptying in mice after oral administration. The following applies: Stomach. It counts as functional. The method in brief:
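Oral dosing of mice (N ≥ 10/dose) 1 h before sc CCK-8 at 80 μg/kg. The charcoal meal followed CCK-8 by 5 min, with gastric emptying scored 5 min after that. ED50 was obtained by regression analysis using at least three dose levels.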

Experiment [2] has as its system Mus musculus. The experiment is described as follows: In vivo activity on the basis of the ability to antagonize CCK-8 inhibition of charcoal meal gastric emptying in mice after intraperitoneal administration. It counts as functional. The following applies: Stomach, ip. The essentials:
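Mice dosed intraperitoneally 1 h before CCK-8 (80 μg/kg, sc), N ≥ 10/dose. A charcoal meal was given 5 min after CCK-8 and gastric emptying was measured 5 min later. ED50 was derived by regression from at least three dose levels.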

The target of experiment [3] is GABA-A receptor; anion channel. Description: Displacement of [3H]flunitrazepam from GABA-A benzodiazepine receptor of guinea pig brain. The arrangement: species or system Cavia porcellus.
Experiment [4] deals with GABA-A receptor; anion channel. The experiment is described as follows: Displacement of [3H]diazepam from rat brain GABA-A benzodiazepine receptor. (In a radioligand displacement assay an active substance lowers the binding of a labelled ligand.)
For the next experiment, the species on record is Rattus norvegicus. The experiment is described as follows: Selectivity of binding to pancreatic CCK and brain benzodiazepine receptors, ratio of IC50.

Take `CN1C(=O)[C@@H](Cc2c[nH]c3ccccc23)N=C(c2ccccc2F)c2ccccc21`: the half-inhibitory concentration (IC50) against Cholecystokinin receptor is 0.27 µM; in experiment [3], more than 100 µM. Besides, the ED50 was 25 mg/kg with Mus musculus [1] and 15 mg/kg in the experiment with Mus musculus [2].
Regarding `O=C(O)CN1C(=O)[C@@H](Cc2c[nH]c3ccccc23)N=C(c2ccccc2F)c2ccccc21`, the results for the IC50 (in experiment [4]; at Cholecystokinin receptor) were more than 100 µM and 0.3 µM, respectively. Besides, the ED50 in the experiment on Mus musculus [1] amounted to 42 mg/kg. In addition, the Ratio in the experiment listed under Rattus norvegicus is less than 0.003.
In experiment [4], `CC(C)C[C@@H]1N[C@H]2N(C1=O)c1ccccc1[C@@]2(O)C[C@@H]1NC(=O)c2ccccc2-n2c1nc1ccccc1c2=O` [ASPERLICIN] returned a half-inhibitory concentration (IC50) of 50 µM. In the experiment with Mus musculus [1], this compound returned an ED50 of more than 300 mg/kg. The Ratio in the experiment filed under Rattus norvegicus is 0.028.
For `Cc1nnc2n1-c1ccccc1C(c1ccccc1F)=N[C@@H]2Cc1c[nH]c2ccccc12`, the concentration for half-maximal inhibition (IC50) against Cholecystokinin receptor was 1.2 µM; in experiment [3], 0.8 µM. In the experiment with Mus musculus [1], this compound returned an ED50 of 76 mg/kg. Besides, the Ratio in the experiment listed under Rattus norvegicus was determined as 1.5.
For the compound `O=C1Nc2ccc(Cl)cc2C(c2ccccc2)=N[C@@H]1Cc1c[nH]c2ccccc12`, the values for the concentration for half-maximal inhibition (IC50) (in experiment [4]; at Cholecystokinin receptor) were more than 100 µM and 3.4 µM, respectively. The median effective dose (ED50) is more than 300 mg/kg in the experiment with Mus musculus [1] and 88 mg/kg in the experiment with Mus musculus [2].
Take `O=C1CN=C(c2ccccc2Cl)c2cc([N+](=O)[O-])ccc2N1` [CLONAZEPAM]: the IC50 was 0.0017 µM in experiment [4] and more than 100 µM on Cholecystokinin receptor. Also, the Ratio in the experiment listed under Rattus norvegicus was more than 58000.

As a reminder, the IC50 is the midpoint of a concentration-inhibition curve. Usually ED50 stands for the midpoint of the dose-response relation. Higher therefore signals a need for a large dose.
